# Measured values from different studies.
# Each line is one published result; the experiments were not run side by side.
# Target: Mitogen-activated protein kinase kinase kinase 19 (MAP3K19, Homo sapiens, UniProt Q56UN5)
# Sequence (Q56UN5 1-1328, as in one of the studies): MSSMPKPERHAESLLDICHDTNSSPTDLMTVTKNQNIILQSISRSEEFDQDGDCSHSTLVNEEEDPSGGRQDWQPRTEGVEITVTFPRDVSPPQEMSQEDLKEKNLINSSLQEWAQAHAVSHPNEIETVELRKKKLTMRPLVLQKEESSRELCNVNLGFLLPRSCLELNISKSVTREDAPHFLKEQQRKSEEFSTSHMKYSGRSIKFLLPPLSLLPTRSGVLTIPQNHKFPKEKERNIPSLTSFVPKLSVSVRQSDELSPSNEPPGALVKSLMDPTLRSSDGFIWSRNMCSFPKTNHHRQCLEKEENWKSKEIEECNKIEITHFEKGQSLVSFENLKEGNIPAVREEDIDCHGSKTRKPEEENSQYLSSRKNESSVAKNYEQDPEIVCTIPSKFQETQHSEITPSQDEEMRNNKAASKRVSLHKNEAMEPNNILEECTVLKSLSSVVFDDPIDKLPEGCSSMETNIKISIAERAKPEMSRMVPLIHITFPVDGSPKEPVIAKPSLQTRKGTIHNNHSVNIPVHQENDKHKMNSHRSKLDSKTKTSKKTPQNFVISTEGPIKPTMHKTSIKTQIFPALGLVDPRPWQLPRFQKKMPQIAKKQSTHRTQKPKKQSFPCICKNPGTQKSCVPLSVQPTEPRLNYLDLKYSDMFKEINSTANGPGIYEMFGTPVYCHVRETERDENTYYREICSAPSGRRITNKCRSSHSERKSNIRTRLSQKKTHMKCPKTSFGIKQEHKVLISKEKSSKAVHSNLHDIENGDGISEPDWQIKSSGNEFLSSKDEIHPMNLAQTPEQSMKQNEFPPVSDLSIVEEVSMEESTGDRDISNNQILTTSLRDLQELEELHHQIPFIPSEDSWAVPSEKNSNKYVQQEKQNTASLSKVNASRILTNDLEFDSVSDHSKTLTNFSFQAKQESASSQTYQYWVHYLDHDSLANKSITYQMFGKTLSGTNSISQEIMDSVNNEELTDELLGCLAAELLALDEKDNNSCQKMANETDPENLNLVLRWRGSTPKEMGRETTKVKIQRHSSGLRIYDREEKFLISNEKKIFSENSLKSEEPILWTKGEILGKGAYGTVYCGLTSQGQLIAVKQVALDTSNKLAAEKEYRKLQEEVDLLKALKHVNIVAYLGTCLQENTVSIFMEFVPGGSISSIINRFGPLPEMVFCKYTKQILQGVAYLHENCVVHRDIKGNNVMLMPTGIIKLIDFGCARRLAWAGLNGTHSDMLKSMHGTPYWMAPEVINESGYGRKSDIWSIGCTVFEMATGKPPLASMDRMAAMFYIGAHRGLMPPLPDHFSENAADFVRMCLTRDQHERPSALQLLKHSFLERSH
SMILES,observed,technique,tested at,remaining binding
Cc1cc(-n2nc(Cc3cc(F)cc(C(F)(F)F)c3)nc2C)ccc1C(N)=O,cell-free assay,competition with immobilised ligand,1 µM,98%
N[C@H]1CCN(c2nccc(-c3cnn4ncccc34)n2)C1,binding,,1 µM,79%
O=C(Nc1c[nH]nc1C(=O)NC1CCNCC1)c1cc(F)cc(F)c1,binding,competition with immobilised ligand,1 µM,100%
Cc1nc(N2CC[C@@H](O)C2)ncc1-c1cc(C(F)(F)F)cc2[nH]ncc12,binding,competition with immobilised ligand,1 µM,67%
O=C(c1ccc(Nc2ncc(Cl)c(-c3cc4ccccc4s3)n2)cc1)N1CCC(N2CCCC2)CC1,binding,competition with immobilised ligand,1 µM,0%
COc1cnc(Nc2cccc(S(N)(=O)=O)c2)nc1N1CCN(c2ccccc2)C(=O)C1,binding,competition with immobilised ligand,1 µM,32%
Cc1cc(C)c(-n2ccn3nc(-c4cccnc4)cc23)cc1NC(=O)c1cc(C#N)cc(S(F)(F)(F)(F)F)c1,cell-free assay,competition with immobilised ligand,0.1 µM,99.5%
CN(C)c1nccc(-c2cnc3ncccn23)n1,binding,,1 µM,79%
CNC(=O)[C@@H]1CC[C@@H](n2c(-c3ccc4cnccc4c3)nc3ccc(C(=O)NCc4cccc(C(N)=O)c4)cc32)C1,binding,competition with immobilised ligand,1 µM,100%
CO[C@H]1CC[C@H](CNc2ccc(S(=O)(=O)NC(=O)c3ccc(N4CCN(CC5=C(c6ccc(Cl)cc6)CC(C)(C)CC5)CC4)cc3Oc3cnc4[nH]ccc4c3)cc2[N+](=O)[O-])CC1,cell-free assay,competition with immobilised ligand,1 µM,64%
C=CC(=O)N1CCC(C(=O)NCC(=O)N2CCN(c3nc(-c4cnc(N)nc4C(F)F)nc(N4CCOCC4)n3)CC2)CC1,binding,competition with immobilised ligand,1 µM,42%
O=C(NCCCN1CCOCC1)c1ccc(Nc2nccc(-c3cc4ccccc4s3)n2)cc1,binding,competition with immobilised ligand,1 µM,0.1%
F[C@@H]1CCN(c2nccc(-c3cnn4ncccc34)n2)C1,binding,,1 µM,89%
Nc1ncc2c(n1)-c1c([nH]c3ccc(C#CC4CC4)cc13)CCCC2,binding,competition with immobilised ligand,1 µM,64%
c1cncc(-c2cccc(Nc3nccc(NC4CCCCC4)n3)c2)c1,binding,competition with immobilised ligand,10 µM,18%
CC1CCCN1c1nccc(-c2cnn3ncccc23)n1 (stereo not drawn),binding,,1 µM,95%
O=C(c1ccc(Nc2ncc(Cl)c(-c3ccc(Cl)s3)n2)cc1)N1CCC(N2CCCC2)CC1,binding,competition with immobilised ligand,1 µM,0%
CN(C)c1nccc(-c2cnn3ncccc23)n1,binding,,1 µM,50%
CC(=O)C1=C(C)N(c2cccc(C(F)(F)F)c2)C(=O)N[C@@H]1c1ccc(C#N)nc1,cell-free assay,competition with immobilised ligand,1 µM,93%
CN(CCCC(F)(F)F)c1nccc(-c2cnn3ncccc23)n1,binding,,1 µM,95%
CNCc1ccccc1-c1csc([C@H](C)Nc2nc(C)nc3cc(OC)c(OC)cc23)c1,cell-free assay,competition with immobilised ligand,1 µM,78%
